Laboratory results taken from ChEMBL document CHEMBL3112531, “Synthesis and evaluation of 4-(2-pyrimidinylamino) benzamides inhibitors of hedgehog signaling pathway” (Bioorg Med Chem Lett, 2014).
Each block holds one compound with its values, some of them ahead of it.

Columns and labels:
[1] = Inhibition of hedgehog signaling pathway in mouse NIH/3T3 cells by Gli1-luciferase reporter gene assay; format: cell-based; conditions: NIH3T3
[2] = Half life in Sprague-Dawley rat at 1 mg/kg, iv; format: ADME, organism-based; parameters: dose 1 mg/kg, route intravenous; conditions: in vivo
Method in brief: (§1)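 SD rats given a single 1 mg/kg iv dose in 5% DMA + 5% Tween-80. Plasma concentration–time data were analysed by a noncompartmental approach.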

[3] = (§2) Mean residence time (0 to t) in Sprague-Dawley rat at 1 mg/kg, iv; format: ADME, organism-based; parameters: dose 1 mg/kg, route intravenous; conditions: Sprague-Dawley, in vivo; method in brief: as §1
[4] = Clearance in Sprague-Dawley rat at 1 mg/kg, iv; format: ADME, organism-based; parameters: dose 1 mg/kg, route intravenous; conditions: in vivo; method in brief: as §1
[5] = Volume of distribution at steady state in Sprague-Dawley rat at 1 mg/kg, iv; format: ADME, organism-based; parameters: dose 1 mg/kg, route intravenous; conditions: Sprague-Dawley, in vivo, read-out: Vdss; method in brief: as §1
[6] = AUC in Sprague-Dawley rat at 1 mg/kg, iv; format: ADME, organism-based; parameters: dose 1 mg/kg, route intravenous; conditions: plasma; method in brief: as §1
[7] = Cmax in Sprague-Dawley rat at 1 mg/kg, iv; format: ADME, organism-based; parameters: dose 1 mg/kg, route intravenous; conditions: in vivo; method in brief: as §1
[8] = Oral bioavailability in Sprague-Dawley rat at 5 mg/kg; format: ADME, organism-based; conditions: in vivo
Method in brief: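 Oral dosing of SD rats at 5 mg/kg in 0.5% HPMC + 0.3% Tween-80 (pH 2.8), with blood samples n = 3, alongside iv dosing at 1 mg/kg in 5% DMA + 5% Tween-80. Plasma concentration–time data were analysed noncompartmentally.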

[9] = Half life in Sprague-Dawley rat at 5 mg/kg, po; format: ADME, organism-based; parameters: dose 5 mg/kg, route oral; conditions: in vivo
Method in brief: (§3)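 SD rats dosed orally at 5 mg/kg in 0.5% HPMC + 0.3% Tween-80 (pH 2.8). Blood samples (n = 3) were centrifuged at 4000 rpm for 5 min at 4 °C. Plasma concentration–time data were analysed noncompartmentally.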

[10] = Mean residence time (0 to t) in Sprague-Dawley rat at 5 mg/kg, po; format: ADME, organism-based; parameters: dose 5 mg/kg, route oral; conditions: in vivo; method in brief: as §3
[11] = Clearance in Sprague-Dawley rat at 5 mg/kg, po; format: ADME, organism-based; parameters: dose 5 mg/kg, route oral; conditions: in vivo; method in brief: as §3
Rattus norvegicus [12] = experiment: Volume of distribution at steady state in Sprague-Dawley rat at 5 mg/kg, po; format: ADME, organism-based; parameters: dose 5 mg/kg, route oral; conditions: in vivo; method in brief: as §3
[13] = AUC in Sprague-Dawley rat at 5 mg/kg, po; format: ADME, organism-based; parameters: dose 5 mg/kg, route oral; conditions: plasma; method in brief: as §3
[14] = Cmax in Sprague-Dawley rat at 5 mg/kg, po; format: ADME, organism-based; parameters: dose 5 mg/kg, route oral; conditions: in vivo; method in brief: as §3
[15] = Ratio of GDC-0449 IC50 to compound IC50 for hedgehog signaling pathway in mouse NIH/3T3 cells by Gli1-luciferase reporter gene assay; format: cell-based
Rattus norvegicus [16] = experiment: as §2; format: ADME, organism-based; parameters: dose 1 mg/kg, route intravenous; conditions: in vivo; method in brief: as §1

SMILES: Cc1ccc(CNCCO)cc1NC(=O)c1ccc(Nc2ncc(C)c(-c3ccc(OC(F)(F)F)cc3)n2)cc1
IC50 [1]: 1.1 nM

SMILES: CCNCc1ccc(C)c(NC(=O)c2ccc(Nc3ncc(C)c(-c4ccc(OC(F)(F)F)cc4)n3)cc2)c1
IC50 [1]: 0.72 nM

SMILES: Cc1ccc(CNC(C)(C)C)cc1NC(=O)c1ccc(Nc2ncc(C)c(-c3ccc(OC(F)(F)F)cc3)n2)cc1
IC50 [1]: 0.9 nM

SMILES: Cc1ccc(CN(CCNC(C)C)C(C)C)cc1NC(=O)c1ccc(Nc2ncc(C)c(-c3ccc(OC(F)(F)F)cc3)n2)cc1
IC50 [1]: 10.9 nM

SMILES: CCN(CC)Cc1ccc(C)c(NC(=O)c2ccc(Nc3ncc(C)c(-c4ccc(OC(F)(F)F)cc4)n3)cc2)c1
IC50 [1]: 0.23 nM

SMILES: Cc1ccc(CN(CCO)CCO)cc1NC(=O)c1ccc(Nc2ncc(C)c(-c3ccc(OC(F)(F)F)cc3)n2)cc1
IC50 [1]: 0.47 nM

SMILES: Cc1ccc(CN2C[C@@H](C)O[C@@H](C)C2)cc1NC(=O)c1ccc(Nc2ncc(C)c(-c3ccc(OC(F)(F)F)cc3)n2)cc1
bioavailability [8]: 44.4%
half-life [9]: 9.5 h
MRT last [10]: 9.7 h
CL/F [11]: 51.9 mL/min/kg
Vdss (Rattus norvegicus [12]): 42.9 L/kg
AUC [13]: 1300 ng·h/mL
Cmax [14]: 94 ng/mL
half-life [2]: 9.2 h
MRT last [3]: 7.4 h
clearance [4]: 24.9 mL/min/kg
Vd [5]: 20 L/kg
AUC [6]: 580 ng·h/mL
Cmax [7]: 300 ng/mL
Ratio IC50 [15]: 7
IC50 [1]: 0.45 nM

SMILES: Cc1ccc(CN2C(C)(C)CC(=O)CC2(C)C)cc1NC(=O)c1ccc(Nc2ncc(C)c(-c3ccc(OC(F)(F)F)cc3)n2)cc1
IC50 [1]: 0.29 nM

SMILES: Cc1ccc(CN2C(C)(C)CCCC2(C)C)cc1NC(=O)c1ccc(Nc2ncc(C)c(-c3ccc(OC(F)(F)F)cc3)n2)cc1
IC50 [1]: 0.76 nM

SMILES: CS(=O)(=O)c1ccc(C(=O)Nc2ccc(Cl)c(-c3ccccn3)c2)c(Cl)c1 [VISMODEGIB]
half-life [2]: 1.6 h
IC50 [1]: 7.2 nM

SMILES: Cc1ccc(CNc2ccccc2)cc1NC(=O)c1ccc(Nc2ncc(C)c(-c3ccc(OC(F)(F)F)cc3)n2)cc1
IC50 [1]: 1.1 nM

SMILES: CCCN(C)Cc1ccc(C)c(NC(=O)c2ccc(Nc3ncc(C)c(-c4ccc(OC(F)(F)F)cc4)n3)cc2)c1
IC50 [1]: 0.93 nM

SMILES: Cc1cnc(Nc2ccc(C(=O)Nc3c(C)cccc3C)cc2)nc1-c1ccc(OC(F)(F)F)cc1
MRT last [10]: 5.1 h
MRT (Rattus norvegicus [16]): 4 h
IC50 [1]: 1.3 nM

More lines, main results first:

IC50 [1]: 5.6 nM
SMILES: Cc1ccc(CN2CCCCC2)cc1NC(=O)c1ccc(Nc2ncc(C)c(-c3cnn(C)c3)n2)cc1

IC50 [1]: 21.2 nM
SMILES: Cc1ccc(CN2CCC(O)CC2)cc1NC(=O)c1ccc(Nc2ncc(C)c(-c3cnn(C)c3)n2)cc1

IC50 [1]: 10.5 nM
SMILES: Cc1ccc(CN2CC3CCN(C)C3C2)cc1NC(=O)c1ccc(Nc2ncc(C)c(-c3ccc(OC(F)(F)F)cc3)n2)cc1 (centres undefined)

IC50 [1]: 17.5 nM
SMILES: CCCN(C)Cc1ccc(C)c(NC(=O)c2ccc(Nc3ncc(C)c(-c4cnn(C)c4)n3)cc2)c1

half-life [2]: 1.1 h
MRT last [3]: 0.9 h
clearance [4]: 61.5 mL/min/kg
Vd [5]: 5.7 L/kg
AUC [6]: 270 ng·h/mL
Cmax [7]: 580 ng/mL
IC50 [1]: 0.61 nM
SMILES: Cc1ccc(CN2CCN(C)CC2)cc1NC(=O)c1ccc(Nc2ncc(C)c(-c3ccncc3)n2)cc1

half-life [2]: 1 h
MRT last [3]: 1.2 h
clearance [4]: 23.3 mL/min/kg
Vd [5]: 2.1 L/kg
AUC [6]: 710 ng·h/mL
Cmax [7]: 840 ng/mL
IC50 [1]: 0.68 nM
SMILES: Cc1ccc(CN2CCOCC2)cc1NC(=O)c1ccc(Nc2ncc(C)c(-c3ccccc3)n2)cc1

IC50 [1]: 0.28 nM
SMILES: Cc1ccc(CN2CCC(=O)CC2)cc1NC(=O)c1ccc(Nc2ncc(C)c(-c3ccc(OC(F)(F)F)cc3)n2)cc1

IC50 [1]: 1.3 nM
SMILES: Cc1ccc(CN2CCN(C(=O)C3CC3)CC2)cc1NC(=O)c1ccc(Nc2ncc(C)c(-c3ccc(OC(F)(F)F)cc3)n2)cc1

IC50 [1]: 0.44 nM
SMILES: Cc1ccc(CN2CCC(O)CC2)cc1NC(=O)c1ccc(Nc2ncc(C)c(-c3ccc(OC(F)(F)F)cc3)n2)cc1

IC50 [1]: 1 nM
SMILES: Cc1ccc(CN2CCCCC2)cc1NC(=O)c1ccc(Nc2ncc(C)c(-c3ccc(OC(F)(F)F)cc3)n2)cc1
Ratio IC50 [15]: 7

IC50 [1]: 10 nM
SMILES: Cc1ccc(CN2CCN(C)CC2)cc1NC(=O)c1ccc(Nc2ncc(C)c(-c3cnn(C)c3)n2)cc1
